# High-throughput results as filed in PubChem.
# SMARCA2 activ: increases SMARCA2 function in MMTV reporter cells | MG213 cells, MMTV-luciferase reporter, dexamethasone, overnight | activation, % at 9.1 µM | 370,000 tested, 1% active | AID 652017; in the data active = activation above about 7.8%;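 also: 0% = vehicle wells and 100% = reference activator wells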
# Efflux pump mplx: antifungal efflux pump inhibition, Nile Red retention; inhibition, % at 10 µM; S. cerevisiae Candida pump triplex; 330,000 tested, 0.44% active;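 active = plate passing quality check with inhibition over a set limit, or well fluorescence over plate mean plus 4 SD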;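 also: Nile Red retained in pooled yeast measured as flow cytometry median fluorescence; 0% = buffer negative control and 100% = Enniatin B positive control; higher means more Nile Red kept so more efflux inhibition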
# AHR activator: activators of human aryl hydrocarbon receptor. P35869. AHR-responsive luciferase reporter cells, luminescence. activation, % at 5 µM. 320,000 tested, 2.5% active; in the data active = activation above about 47%;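 also: 0% = vehicle wells and 100% = reference agonist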
# Tb MetRS inh: blocks T. brucei methionyl-tRNA synthetase activity. purified T. brucei MetRS, ATP depletion, Kinase-Glo luminescence. inhibition, % at 11.9 µM. 360,000 tested, 0.4% active. AID 624268;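 active = inhibition above a per-plate cutoff of the control wells' mean inhibition plus 3 SD, cut at about 5.5% in these data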;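 also: 0% = DMSO wells median and 100% = median of wells with control inhibitor compound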
#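 Material: parasite MetRS enzyme / Replication: singlicate, one well per compound / Signal: luminescence of leftover ATP / Schedule: 2 h aminoacylation at 25 °C after 15 min preincubation / Medium: HEPES-MgCl2-KCl buffer plus DTT, spermine, BSA, pyrophosphatase / Doses: 11.9 µM single point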
# H9c2 TAG inh: triacylglycerol accumulation inhibition; H9c2 cells, Nile Red lipid (TAG) fluorescence; cells loaded with 200 µM oleic acid; inhibition, % at 12.5 µM; 230,000 tested, 0.66% active;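 active = pattern-corrected inhibition of lipid staining of at least 50% with the nuclear-stain viability signal not falling by more than 50%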;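 also: 0% = DMSO wells and 100% = triacsin C control wells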
# AHR act cf: human AHR activation, confirmation | 2,300 tested, 87% active | activation, % at 9 µM | AID 2845 | shares compounds with AHR activator | human cells, AHR-responsive luciferase reporter, luminescence; in the data active = activation above about 49%;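 also: HepG2 hepatoma cells carrying a DRE-driven firefly luciferase reporter; 0% = vehicle wells and 100% = reference agonist wells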
# PXR act counter: counter-screen for AHR activators: human PXR activators; shares compounds with AHR activator; cell-based PXR reporter, luciferase luminescence; activation, % at 11.6 µM; 2,300 tested, 88% active; AID 434939; in the data active = activation above about 11%;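 also: human hepatoma DPX-2 cells expressing full-length human PXR; 0% = DMSO and 100% = reference agonist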
# Target sequence (O75469 whole entry, looked up): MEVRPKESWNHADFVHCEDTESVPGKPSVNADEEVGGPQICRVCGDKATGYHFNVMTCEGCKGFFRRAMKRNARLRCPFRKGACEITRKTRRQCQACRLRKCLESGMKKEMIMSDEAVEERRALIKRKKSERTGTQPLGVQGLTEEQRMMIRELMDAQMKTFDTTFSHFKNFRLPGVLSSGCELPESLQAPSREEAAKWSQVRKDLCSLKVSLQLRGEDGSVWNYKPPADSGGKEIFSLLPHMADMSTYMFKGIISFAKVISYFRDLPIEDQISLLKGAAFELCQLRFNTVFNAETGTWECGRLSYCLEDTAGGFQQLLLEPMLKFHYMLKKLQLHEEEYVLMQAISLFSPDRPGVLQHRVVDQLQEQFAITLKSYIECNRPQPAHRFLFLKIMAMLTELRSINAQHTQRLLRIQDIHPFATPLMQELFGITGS
# * marks the source's active call; other numbers are inactive results; . = no result given. Compounds with a hit are over-represented: about 4.1% of the library has one in this group of screens.
SMILES,SMARCA2 activ,Efflux pump mplx,AHR activator,Tb MetRS inh,H9c2 TAG inh,AHR act cf,PXR act counter
CC(=O)N1CCN(C(=O)CN2C(=O)CC(C)(C)S(=O)(=O)c3ccccc32)CC1,3,.,.,.,.,.,.
CCn1cc(/C=N\NC(=O)c2c[nH]c3ccccc23)c(C)n1,5,0,20,1,.,.,.
OCCNc1nc(-c2ccccc2)nc2c1oc1ccccc12,-2,0,104*,2,0,96*,26*
CCOc1ccc(C(=O)O/N=C(\N)c2ccccn2)cc1OCC,7,0,7,0,.,.,.
O=C(Nc1cccc(Cl)c1Cl)c1ccccc1OCC(=O)N1CCOCC1,-4,0,82*,0,6,89*,49*
Cc1c(C2(O)CCCCC2)[nH]c2ccc(C(F)(F)F)cc12,-1,0,80*,0,-17,81*,44*
CCn1c(SCC(=O)NCC2CCCO2)nnc1-c1ccc(Cl)cc1 (stereo unspecified),1,0,2,-2,-7,.,.
C#CCN1CC(COc2ccccc2)Oc2cccc(Oc3ccc(SC)c(C)c3)c2S1(=O)=O (stereo unspecified),-4,.,.,.,.,.,.
CN(C)Cc1nc2ccccc2c(=O)n1Cc1nc(-c2cccc([N+](=O)[O-])c2)cs1,-1,0,9,-1,-19,.,.
CCCCOC(=O)Nc1nnc(/C=C/c2ccc(OC)cc2)s1,-2,0,10,0,.,.,.
O=C(NC1CCCC1)c1c(O)nc2sccn2c1=O,-1,0,85*,0,0,114*,10
C=CCN(C)CC#CCCCCl,-3,.,.,.,.,.,.
COc1c2occc2c(OC)c2c(=O)cc(C)oc12,-3,0,104*,0,1,77*,13*
COc1ccc(Cc2nnc(NC(=O)c3cc(OC)cc(OC)c3)s2)cc1,-3,0,82*,-1,.,76*,12*
COc1cccc(C(=O)Nc2cccc3ccccc23)c1OC,-2,0,117*,0,-12,108*,44*
COc1cc(NC(=O)c2cc(C3CC3)on2)c(OC)cc1Cl,1,0,95*,-2,-32,110*,14*
Brc1ccc(-c2nn3c(-c4ccccc4)nnc3s2)cc1,4,.,.,.,.,.,.
Oc1ccc2ccccc2c1C=NN1CCN(Cc2ccc(Cl)cc2)CC1,-2,.,.,.,.,.,.
COc1ccccc1NC(=O)c1ccc([N+](=O)[O-])cc1[N+](=O)[O-],1,0,104*,2,-28,94*,29*
O=C(NNC(=O)c1ccccc1-n1cccc1)c1ccc(F)cc1,-3,0,90*,0,-12,101*,43*
O=C(N/N=C/c1cccn1-c1ccc([N+](=O)[O-])cc1)C(O)c1ccccc1 (stereo unspecified),-1,0,0,2,.,.,.
O=C(C1CCC1)N1CCc2cc(S(=O)(=O)C3CCN(Cc4ccc(F)cc4)CC3)ccc21,-3,.,.,.,.,.,.
CCc1nnc(NC(=O)c2cccc(C(=O)Nc3nnc(CC)s3)n2)s1,-5,0,8,0,.,.,.
c1ccc2c(c1)oc1c(NCCCn3ccnc3)ncnc12,0,0,106*,0,6,110*,22*
O=C(NNC(=O)c1sccc1-n1cccc1)Nc1ccccc1,-2,0,92*,0,-3,126*,61*
O=C(O)CCCCCN1C(=O)/C(=C\c2ccc(-c3ccc(Cl)cc3)o2)SC1=S,-2,1,1,0,3,.,.
O=S1(=O)c2cc(Cl)ccc2N2CCC[C@@H]2CN1Cc1ccc(Cl)c(Cl)c1,-6,.,.,.,.,.,.
CCOC(=O)c1sc2nc(-c3ccccc3)ccc2c1N,1,0,4,0,.,.,.
Cc1ccc2nc3c(cc2c1)c(NC(=O)c1ccccn1)nn3CC(C)C,0,0,6,-1,.,.,.
O=C(Oc1ccccc1)c1ccc(NC(=O)c2ccco2)cc1,-2,0,0,-1,.,.,.
